Measured values taken from ChEMBL document CHEMBL1145361, “3-Amino-1-alkyl-cyclopentane carboxamides as small molecule antagonists of the human and murine CC chemokine receptor 2” (Bioorg Med Chem Lett, 2007).

target: C-C chemokine receptor type 2 (Mus musculus, UniProt P51683); test: Displacement of [125I]MCP1 from mouse CCR2 receptor expressed in CHO cells; format: cell-based
Sequence (P51683 whole entry): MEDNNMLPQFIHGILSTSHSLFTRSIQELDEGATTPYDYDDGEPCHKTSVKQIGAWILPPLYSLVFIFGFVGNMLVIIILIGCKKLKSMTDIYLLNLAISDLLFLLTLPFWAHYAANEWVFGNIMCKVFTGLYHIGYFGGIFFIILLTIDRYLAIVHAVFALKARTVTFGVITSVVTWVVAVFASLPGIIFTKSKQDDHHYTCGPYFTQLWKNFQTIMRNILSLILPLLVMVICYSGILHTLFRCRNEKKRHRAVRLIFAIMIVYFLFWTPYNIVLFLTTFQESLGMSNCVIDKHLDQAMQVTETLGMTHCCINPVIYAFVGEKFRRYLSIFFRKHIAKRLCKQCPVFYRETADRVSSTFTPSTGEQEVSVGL

| SMILES | IC50 [nM] |
| --- | --- |
| CS[C@]1(C(=O)NCc2cc(C(F)(F)F)cc(C(F)(F)F)c2)CC[C@@H](N2CC[C@]3(C=Cc4ccccc43)[C@@H](C)C2)C1 | 351 |
| CCCCCCC1(C(=O)NCc2cc(C(F)(F)F)cc(C(F)(F)F)c2)CCC(N2CC[C@]3(C=Cc4ccccc43)[C@@H](C)C2)C1 (some centres undefined) | 279 |
| C[C@H]1CN(C2CCC(CC3CCC3)(C(=O)NCc3cc(F)cc(C(F)(F)F)c3)C2)CC[C@]12C=Cc1ccccc12 (single isomer, unassigned; diastereomer 2) | 147 |

Further lines, results first:

| IC50 [nM] | SMILES |
| --- | --- |
| 15 | CC(C)[C@]1(C(=O)NCc2cc(C(F)(F)F)cc(C(F)(F)F)c2)CC[C@@H](N2CC[C@]3(C=Cc4ccccc43)[C@@H](C)C2)C1 |
| 74 | COCC1(C(=O)NCc2cc(F)cc(C(F)(F)F)c2)CCC(N2CC[C@]3(C=Cc4ccccc43)[C@@H](C)C2)C1 (some centres undefined) |
| 26 | CC(C)C[C@]1(C(=O)NCc2cc(C(F)(F)F)cc(C(F)(F)F)c2)CC[C@@H](N2CC[C@]3(C=Cc4ccccc43)[C@@H](C)C2)C1 |
| 7.5 | CC(C)C[C@]1(C(=O)NCc2cc(F)cc(C(F)(F)F)c2)CC[C@@H](N2CC[C@]3(C=Cc4ccccc43)[C@@H](C)C2)C1 |
| 17 | CSC[C@]1(C(=O)NCc2cc(F)cc(C(F)(F)F)c2)CC[C@@H](N2CC[C@]3(C=Cc4ccccc43)[C@@H](C)C2)C1 |
| 57 | C[C@H]1CN([C@@H]2CC[C@](C)(C(=O)NCc3cc(F)cc(C(F)(F)F)c3)C2)CC[C@]12C=Cc1ccccc12 |
| 64 | C[C@H]1CN([C@@H]2CC[C@](CC3CCC3)(C(=O)NCc3cc(C(F)(F)F)cc(C(F)(F)F)c3)C2)CC[C@]12C=Cc1ccccc12 |
| 63.5 | C[C@H]1CN(C2CCC(CC3CC3)(C(=O)NCc3cc(C(F)(F)F)cc(C(F)(F)F)c3)C2)CC[C@]12C=Cc1ccccc12 (some centres undefined) |
| 45 | C[C@H]1CN(C2CCC(C(=O)NCc3cc(C(F)(F)F)cc(C(F)(F)F)c3)(C3CC3)C2)CC[C@]12C=Cc1ccccc12 (some centres undefined) |

target: C-C chemokine receptor type 2 (Homo sapiens, UniProt P41597, I40L); test: Displacement of [125I]MCP1 from human CCR2 I40L mutant expressed in CHO cells; format: cell-based
Procedure, shortened: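 Radioligand competition was run at room temperature for 45 min in 50 mM Hepes, 5 mM MgCl2, 1 mM CaCl2, pH 7.4, with 0.5% BSA and protease inhibitors. The reaction was stopped by filtration through GF/B filters presoaked in 0.10% polyethyleneimine to separate bound from free ligand.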

Chain of C-C chemokine receptor type 2 (Homo sapiens, UniProt P41597, I40L) (P41597 whole entry I40L): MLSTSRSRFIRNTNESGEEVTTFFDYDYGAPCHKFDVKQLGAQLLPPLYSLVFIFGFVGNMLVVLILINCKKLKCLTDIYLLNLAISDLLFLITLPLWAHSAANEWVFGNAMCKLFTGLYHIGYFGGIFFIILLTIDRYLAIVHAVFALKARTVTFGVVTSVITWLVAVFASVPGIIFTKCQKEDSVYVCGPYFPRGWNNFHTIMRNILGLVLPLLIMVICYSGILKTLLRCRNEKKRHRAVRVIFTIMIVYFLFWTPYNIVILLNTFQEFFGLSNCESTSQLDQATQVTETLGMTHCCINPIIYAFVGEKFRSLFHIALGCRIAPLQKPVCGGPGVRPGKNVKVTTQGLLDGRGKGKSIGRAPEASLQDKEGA

| SMILES | IC50 [nM] |
| --- | --- |
| C[C@H]1CN([C@@H]2CC[C@H](C(=O)NCc3cc(C(F)(F)F)cc(C(F)(F)F)c3)C2)CC[C@]12C=Cc1ccccc12 | 20 |
| C[C@H]1CN(C2CCC(CC3CCC3)(C(=O)NCc3cc(F)cc(C(F)(F)F)c3)C2)CC[C@]12C=Cc1ccccc12 (single isomer, unassigned; diastereomer 4) [listing 1 of 2 here] | 229 |
| CS[C@]1(C(=O)NCc2cc(C(F)(F)F)cc(C(F)(F)F)c2)CC[C@@H](N2CC[C@]3(C=Cc4ccccc43)[C@@H](C)C2)C1 | 28 |
| CCCCCCC1(C(=O)NCc2cc(C(F)(F)F)cc(C(F)(F)F)c2)CCC(N2CC[C@]3(C=Cc4ccccc43)[C@@H](C)C2)C1 (some centres undefined) | 231 |
| C[C@H]1CN(C2CCC(CC3CCC3)(C(=O)NCc3cc(F)cc(C(F)(F)F)c3)C2)CC[C@]12C=Cc1ccccc12 (single isomer, unassigned; diastereomer 2) | 32 |

Second part, the compound after the results:

| IC50 [nM] | SMILES |
| --- | --- |
| 7.6 | CC(C)[C@]1(C(=O)NCc2cc(C(F)(F)F)cc(C(F)(F)F)c2)CC[C@@H](N2CC[C@]3(C=Cc4ccccc43)[C@@H](C)C2)C1 |
| 8.5 | COCC1(C(=O)NCc2cc(F)cc(C(F)(F)F)c2)CCC(N2CC[C@]3(C=Cc4ccccc43)[C@@H](C)C2)C1 (some centres undefined) |
| 8 | CC(C)C[C@]1(C(=O)NCc2cc(C(F)(F)F)cc(C(F)(F)F)c2)CC[C@@H](N2CC[C@]3(C=Cc4ccccc43)[C@@H](C)C2)C1 |
| 3.9 | CC(C)C[C@]1(C(=O)NCc2cc(F)cc(C(F)(F)F)c2)CC[C@@H](N2CC[C@]3(C=Cc4ccccc43)[C@@H](C)C2)C1 |
| 3.5 | CSC[C@]1(C(=O)NCc2cc(F)cc(C(F)(F)F)c2)CC[C@@H](N2CC[C@]3(C=Cc4ccccc43)[C@@H](C)C2)C1 |
| 4 | C[C@H]1CN([C@@H]2CC[C@](C)(C(=O)NCc3cc(F)cc(C(F)(F)F)c3)C2)CC[C@]12C=Cc1ccccc12 |
| 19 | C[C@H]1CN([C@@H]2CC[C@](CC3CCC3)(C(=O)NCc3cc(C(F)(F)F)cc(C(F)(F)F)c3)C2)CC[C@]12C=Cc1ccccc12 |
| 20 | C[C@H]1CN(C2CCC(CC3CC3)(C(=O)NCc3cc(C(F)(F)F)cc(C(F)(F)F)c3)C2)CC[C@]12C=Cc1ccccc12 (some centres undefined) |
| 6.5 | C[C@H]1CN(C2CCC(C(=O)NCc3cc(C(F)(F)F)cc(C(F)(F)F)c3)(C3CC3)C2)CC[C@]12C=Cc1ccccc12 (some centres undefined) |

target: C-C chemokine receptor type 2 (Homo sapiens, UniProt P41597); test: Inhibition of Ca2+ flux in human monocytes; format: functional, cell-based
Sequence (P41597 whole entry): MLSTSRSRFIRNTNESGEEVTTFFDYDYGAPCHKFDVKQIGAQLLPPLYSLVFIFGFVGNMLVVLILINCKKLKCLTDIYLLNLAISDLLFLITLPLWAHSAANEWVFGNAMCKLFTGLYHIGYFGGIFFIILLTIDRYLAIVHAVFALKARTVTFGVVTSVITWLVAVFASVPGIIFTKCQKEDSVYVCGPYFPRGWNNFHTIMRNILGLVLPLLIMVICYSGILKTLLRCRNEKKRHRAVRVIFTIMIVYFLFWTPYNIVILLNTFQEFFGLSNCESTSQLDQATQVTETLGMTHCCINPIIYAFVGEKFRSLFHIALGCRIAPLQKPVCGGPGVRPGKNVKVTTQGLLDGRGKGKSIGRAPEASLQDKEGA

| IC50 [nM] | SMILES |
| --- | --- |
| 2.04 | CC(C)C[C@]1(C(=O)NCc2cc(F)cc(C(F)(F)F)c2)CC[C@@H](N2CC[C@]3(C=Cc4ccccc43)[C@@H](C)C2)C1 |

target: C-C chemokine receptor type 2 (Mus musculus) (UniProt P51683); test: Displacement of [125I]MCP1 from mouse CCR2 receptor expressed in CHO cells at 1 uM; format: cell-based
Sequence (P51683 whole entry, looked up): as the sequence (P51683 whole entry) above

| Activity [%] | SMILES |
| --- | --- |
| 27 | C[C@H]1CN([C@@H]2CC[C@H](C(=O)NCc3cc(C(F)(F)F)cc(C(F)(F)F)c3)C2)CC[C@]12C=Cc1ccccc12 |
| 49 | C[C@H]1CN(C2CCC(CC3CCC3)(C(=O)NCc3cc(F)cc(C(F)(F)F)c3)C2)CC[C@]12C=Cc1ccccc12 (single isomer, unassigned; diastereomer 4) [listing 2 of 2 here] |
